Test results as given in ChEMBL document CHEMBL4229410, “Facile construction of fused benzimidazole-isoquinolinones that induce cell-cycle arrest and apoptosis in colorectal cancer cells” (Bioorg Med Chem, 2018).

Legend:
[1] = molecular target: T1, Dual specificity mitogen-activated protein kinase kinase 1 (Homo sapiens, UniProt Q02750); assay: Inhibition of full length human MEK1 (M1 to V393 residues) expressed in mammalian expression system assessed as residual activity at 5 uM by KINOMEscan assay relative to control
[2] = molecular target: RAC-beta serine/threonine-protein kinase (Homo sapiens, UniProt P31751); assay: Binding affinity to human AKT2 expressed in bacterial expression system by KINOMEscan assay
[3] = molecular target: Serine/threonine-protein kinase B-raf (Homo sapiens, UniProt P15056); assay: Inhibition of human BRAF (S429 to E741 residues) expressed in mammalian expression system assessed as residual activity at 5 uM by KINOMEscan assay relative to control
SW-620 [4] = assay: Induction of apoptosis in human SW620 cells assessed as reduction in MCL1 expression after 48 hrs by Western blot analysis; type: functional, cell-based
SW-620 [5] = assay: Growth inhibition of human SW620 cells by MTT assay; type: functional
Method in brief: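 MTT viability assay: 3×10³ cells/well were pre-incubated for 24 h, then exposed to 0, 12.5, 25, 50, 100 or 200 μM for 12, 24, 48 or 72 h. MTT was added at 0.5 mg/mL final for 4 h, formazan dissolved in DMSO, and absorbance read at 570 nm. GI₅₀ was taken from growth-inhibition curves; mean ± SD of three independent experiments, each in sextuplicate.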

SW-620 [6] = assay: Induction of apoptosis in human SW620 cells assessed as late apoptotic cells at 25 uM after 48 hrs by Annexin-V-FITC/propidium iodide staining based flow cytometry (reference value: 1.2%); type: functional
[7] = molecular target: Phosphatidylinositol 4,5-bisphosphate 3-kinase catalytic subunit alpha isoform (Homo sapiens, UniProt P42336); assay: Inhibition of human PIK3CA (R108 to N1068 residues) expressed in mammalian expression system assessed as residual activity at 5 uM by KINOMEscan assay relative to control
[8] = molecular target: Cyclin-dependent kinase 7 (Homo sapiens, UniProt P50613); assay: Binding affinity to full length human CDK7 (M1 to L344 residues) expressed in mammalian expression system by KINOMEscan assay
[9] = molecular target: Serine/threonine-protein kinase Chk1 (Homo sapiens) (UniProt O14757); assay: Inhibition of human CHEK1 (M1 to G289 residues) expressed in bacterial expression system assessed as residual activity at 5 uM by KINOMEscan assay relative to control
SW-620 [10] = assay: Induction of apoptosis in human SW620 cells assessed as live cells at 75 uM after 48 hrs by Annexin-V-FITC/propidium iodide staining based flow cytometry (reference value: 97.5%); type: functional
[11] = molecular target: Platelet-derived growth factor receptor beta (Homo sapiens, UniProt P09619); assay: Binding affinity to human PDGFRB (V582 to Y1009 residues) expressed in bacterial expression system by KINOMEscan assay
HT-29 [12] = assay: Effect on total 4EBP1 expression in human HT-29 cells up to 75 uM after 48 hrs by Western blot analysis; type: ADME, cell-based; details: ht-29, 48 h
Method in brief: (§1)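 HT29 or SW620 cells were treated at 0, 25, 50 and 75 μM for 48 h and lysed in RIPA with protease and phosphatase inhibitors. Protein was quantified by BCA. 50 μg lysate was run on 8–15% SDS-PAGE and transferred to PVDF. Blocking was 5% BSA/TBST for 2 h; primary antibodies were applied overnight at 4 °C, then HRP secondary 1 h at room temperature.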

HT-29 [13] = assay: Cell cycle arrest in human HT-29 cells assessed as accumulation at G1-phase at 50 uM after 48 hrs by propidium iodide staining based flow cytometry (reference value: 41.86%); type: functional
[14] = molecular target: Cyclin-dependent kinase 9 (Homo sapiens, UniProt P50750); assay: Binding affinity to full length human CDK9 (M1 to F372 residues) expressed in bacterial expression system by KINOMEscan assay
[15] = molecular target: Casein kinase I isoform delta (Homo sapiens, UniProt P48730); assay: Inhibition of full length human CSNK1D (M1 to K409 residues) expressed in bacterial expression system assessed as residual activity at 5 uM by KINOMEscan assay relative to control
SW-620 [16] = assay: Cell cycle arrest in human SW620 cells assessed as accumulation at G2-phase at 25 uM after 48 hrs by propidium iodide staining based flow cytometry (reference value: 14.08%); type: functional
[17] = molecular target: T1, Dual specificity mitogen-activated protein kinase kinase 1; assay: Binding affinity to full length human MEK1 (M1 to V393 residues) expressed in mammalian expression system by KINOMEscan assay
[18] = test system: Epidermal growth factor receptor (Homo sapiens), P00533 [L858R]; assay: Inhibition of partial length human EGFR (R669 to V1011 residues) L858R mutant expressed in bacterial expression system assessed as residual activity at 5 uM by KINOMEscan assay relative to control
[19] = molecular target: Serine/threonine-protein kinase PAK 2 (Homo sapiens, UniProt Q13177); assay: Inhibition of partial length human PAK2 (P151 to R525 residues) expressed in bacterial expression system assessed as residual activity at 5 uM by KINOMEscan assay relative to control
[20] = molecular target: Proto-oncogene tyrosine-protein kinase receptor Ret (Homo sapiens, UniProt P07949); assay: Binding affinity to human RET (E713 to D1014 residues) expressed in bacterial expression system by KINOMEscan assay
HT-29 [21] = assay: Induction of apoptosis in human HT-29 cells assessed as late apoptotic cells at 25 uM after 48 hrs by Annexin-V-FITC/propidium iodide staining based flow cytometry (reference value: 4.1%); type: functional
SW-620 [22] = assay: Down regulation of CDK1 expression in human SW620 cells after 48 hrs by Western blot analysis; type: functional, cell-based; method in brief: as §1
SW-620 [23] = assay: Cell cycle arrest in human SW620 cells assessed as accumulation at S-phase at 25 uM after 48 hrs by propidium iodide staining based flow cytometry (reference value: 43.72%); type: functional
[24] = molecular target: Tyrosine-protein kinase ZAP-70 (Homo sapiens, UniProt P43403); assay: Binding affinity to human ZAP70 (D20 to G299 residues) expressed in mammalian expression system by KINOMEscan assay
[25] = molecular target: MAP kinase-interacting serine/threonine-protein kinase 2 (Homo sapiens, UniProt Q9HBH9); assay: Inhibition of human MKNK2 (G63 to S388 residues) expressed in mammalian expression system assessed as residual activity at 5 uM by KINOMEscan assay relative to control
[26] = molecular target: Mitogen-activated protein kinase 8 (Homo sapiens, UniProt P45983); assay: Inhibition of full length human JNK1 (M1 to Q384 residues) expressed in mammalian expression system assessed as residual activity at 5 uM by KINOMEscan assay relative to control
[27] = molecular target: Cyclin-dependent kinase 16 (Homo sapiens, UniProt Q00536); assay: Binding affinity to human PCTK1 (G160 to A474 residues) expressed in mammalian expression system by KINOMEscan assay
[28] = molecular target: Tyrosine-protein kinase BTK (Homo sapiens, UniProt Q06187); assay: Binding affinity to full length human BTK (M1 to S659 residues) expressed in mammalian expression system by KINOMEscan assay
Sequence of Tyrosine-protein kinase BTK (Q06187 whole entry, the tested form may be a part): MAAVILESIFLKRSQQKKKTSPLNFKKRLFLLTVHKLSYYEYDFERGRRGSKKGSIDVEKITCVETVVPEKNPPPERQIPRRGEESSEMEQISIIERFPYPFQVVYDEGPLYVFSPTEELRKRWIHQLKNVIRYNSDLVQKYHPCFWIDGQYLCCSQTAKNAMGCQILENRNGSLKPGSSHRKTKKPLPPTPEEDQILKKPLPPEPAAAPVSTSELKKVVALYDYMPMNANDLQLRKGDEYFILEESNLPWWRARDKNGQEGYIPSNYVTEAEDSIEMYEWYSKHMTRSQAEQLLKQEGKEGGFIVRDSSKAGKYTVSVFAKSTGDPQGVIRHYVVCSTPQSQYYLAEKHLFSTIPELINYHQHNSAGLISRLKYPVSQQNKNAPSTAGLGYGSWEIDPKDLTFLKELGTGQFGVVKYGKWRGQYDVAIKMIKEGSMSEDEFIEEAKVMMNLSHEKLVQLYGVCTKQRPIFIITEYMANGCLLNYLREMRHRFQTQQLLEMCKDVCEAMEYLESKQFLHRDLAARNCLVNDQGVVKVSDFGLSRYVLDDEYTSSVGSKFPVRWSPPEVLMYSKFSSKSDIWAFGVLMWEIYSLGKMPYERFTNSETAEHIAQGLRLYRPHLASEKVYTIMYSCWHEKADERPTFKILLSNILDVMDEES

T1 sequence (Q02750 whole entry, the tested form may be a part): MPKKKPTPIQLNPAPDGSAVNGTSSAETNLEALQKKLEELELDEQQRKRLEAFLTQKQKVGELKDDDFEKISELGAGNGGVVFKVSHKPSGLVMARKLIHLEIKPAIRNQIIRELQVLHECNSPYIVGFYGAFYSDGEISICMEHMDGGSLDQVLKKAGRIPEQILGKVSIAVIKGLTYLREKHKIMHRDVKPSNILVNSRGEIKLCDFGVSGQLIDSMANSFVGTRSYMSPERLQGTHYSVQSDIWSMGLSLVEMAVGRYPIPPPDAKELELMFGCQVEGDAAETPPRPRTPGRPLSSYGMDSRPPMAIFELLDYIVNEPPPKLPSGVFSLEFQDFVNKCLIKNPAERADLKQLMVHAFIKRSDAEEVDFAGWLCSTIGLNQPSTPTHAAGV
Sequence of Mitogen-activated protein kinase 8 (P45983 whole entry, the tested form may be a part): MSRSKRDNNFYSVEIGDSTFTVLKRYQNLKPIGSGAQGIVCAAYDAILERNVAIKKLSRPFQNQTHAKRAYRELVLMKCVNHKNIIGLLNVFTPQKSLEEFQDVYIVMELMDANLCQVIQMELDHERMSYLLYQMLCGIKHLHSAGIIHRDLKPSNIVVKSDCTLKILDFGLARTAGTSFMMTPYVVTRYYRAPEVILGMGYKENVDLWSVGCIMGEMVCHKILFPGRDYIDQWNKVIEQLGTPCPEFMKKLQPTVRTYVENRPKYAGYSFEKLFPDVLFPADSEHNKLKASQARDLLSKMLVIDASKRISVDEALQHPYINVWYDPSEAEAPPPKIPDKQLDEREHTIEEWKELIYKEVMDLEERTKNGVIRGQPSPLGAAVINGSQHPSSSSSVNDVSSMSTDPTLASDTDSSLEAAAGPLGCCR
Sequence of Cyclin-dependent kinase 9 (P50750 whole entry, the tested form may be a part, canonical isoform): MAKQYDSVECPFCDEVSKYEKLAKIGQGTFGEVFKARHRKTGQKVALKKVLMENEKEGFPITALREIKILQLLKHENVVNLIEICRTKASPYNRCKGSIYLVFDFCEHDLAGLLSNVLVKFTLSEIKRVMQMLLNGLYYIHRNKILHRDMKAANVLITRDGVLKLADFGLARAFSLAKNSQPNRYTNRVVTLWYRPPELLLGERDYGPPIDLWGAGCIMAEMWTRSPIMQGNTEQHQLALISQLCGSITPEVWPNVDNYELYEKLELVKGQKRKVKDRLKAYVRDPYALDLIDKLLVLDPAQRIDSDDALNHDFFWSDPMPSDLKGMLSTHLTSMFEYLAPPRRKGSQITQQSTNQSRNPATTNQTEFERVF
Sequence of Casein kinase I isoform delta (P48730 whole entry, looked up, the tested form may be a part, canonical isoform): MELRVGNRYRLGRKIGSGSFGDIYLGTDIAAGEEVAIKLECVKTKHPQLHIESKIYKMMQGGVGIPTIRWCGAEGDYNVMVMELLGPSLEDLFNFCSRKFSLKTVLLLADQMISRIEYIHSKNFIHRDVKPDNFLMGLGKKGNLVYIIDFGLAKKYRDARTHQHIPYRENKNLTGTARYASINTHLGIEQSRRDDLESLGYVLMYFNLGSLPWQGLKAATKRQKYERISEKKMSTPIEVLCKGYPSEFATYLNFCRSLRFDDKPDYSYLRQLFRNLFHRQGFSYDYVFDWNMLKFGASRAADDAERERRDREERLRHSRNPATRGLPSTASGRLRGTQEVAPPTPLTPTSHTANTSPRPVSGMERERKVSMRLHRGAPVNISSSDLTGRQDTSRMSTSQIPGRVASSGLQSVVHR
Sequence of Phosphatidylinositol 4,5-bisphosphate 3-kinase catalytic subunit alpha isoform (P42336 whole entry, the tested form may be a part, canonical isoform): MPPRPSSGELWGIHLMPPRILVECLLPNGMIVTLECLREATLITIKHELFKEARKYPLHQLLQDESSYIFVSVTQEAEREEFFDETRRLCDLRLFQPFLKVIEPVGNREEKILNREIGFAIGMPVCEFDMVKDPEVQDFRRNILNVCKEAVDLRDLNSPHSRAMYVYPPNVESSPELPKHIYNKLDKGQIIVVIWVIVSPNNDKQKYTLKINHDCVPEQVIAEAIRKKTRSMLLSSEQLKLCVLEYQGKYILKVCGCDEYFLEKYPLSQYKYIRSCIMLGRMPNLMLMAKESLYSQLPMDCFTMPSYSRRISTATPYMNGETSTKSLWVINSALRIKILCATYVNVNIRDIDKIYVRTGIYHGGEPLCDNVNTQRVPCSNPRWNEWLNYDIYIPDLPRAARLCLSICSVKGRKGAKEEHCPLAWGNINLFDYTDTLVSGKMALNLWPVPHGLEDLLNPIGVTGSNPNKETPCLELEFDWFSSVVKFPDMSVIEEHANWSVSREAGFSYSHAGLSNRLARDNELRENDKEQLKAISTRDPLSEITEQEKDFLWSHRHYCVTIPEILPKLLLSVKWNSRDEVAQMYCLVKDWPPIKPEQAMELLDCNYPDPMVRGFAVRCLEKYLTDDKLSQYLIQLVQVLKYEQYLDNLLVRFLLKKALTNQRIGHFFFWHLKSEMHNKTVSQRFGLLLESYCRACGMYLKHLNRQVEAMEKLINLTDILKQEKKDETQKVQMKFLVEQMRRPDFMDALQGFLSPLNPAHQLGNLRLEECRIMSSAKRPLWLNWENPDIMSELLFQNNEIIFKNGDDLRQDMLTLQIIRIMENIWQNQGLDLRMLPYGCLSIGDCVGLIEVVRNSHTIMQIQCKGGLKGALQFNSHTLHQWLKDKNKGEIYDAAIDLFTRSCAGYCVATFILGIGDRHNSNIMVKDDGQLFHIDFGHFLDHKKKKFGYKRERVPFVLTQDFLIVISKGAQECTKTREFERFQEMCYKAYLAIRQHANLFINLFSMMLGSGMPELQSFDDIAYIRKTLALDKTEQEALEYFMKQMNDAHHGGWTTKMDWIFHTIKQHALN
Sequence of Serine/threonine-protein kinase Chk1 (Homo sapiens) (O14757 whole entry, the tested form may be a part): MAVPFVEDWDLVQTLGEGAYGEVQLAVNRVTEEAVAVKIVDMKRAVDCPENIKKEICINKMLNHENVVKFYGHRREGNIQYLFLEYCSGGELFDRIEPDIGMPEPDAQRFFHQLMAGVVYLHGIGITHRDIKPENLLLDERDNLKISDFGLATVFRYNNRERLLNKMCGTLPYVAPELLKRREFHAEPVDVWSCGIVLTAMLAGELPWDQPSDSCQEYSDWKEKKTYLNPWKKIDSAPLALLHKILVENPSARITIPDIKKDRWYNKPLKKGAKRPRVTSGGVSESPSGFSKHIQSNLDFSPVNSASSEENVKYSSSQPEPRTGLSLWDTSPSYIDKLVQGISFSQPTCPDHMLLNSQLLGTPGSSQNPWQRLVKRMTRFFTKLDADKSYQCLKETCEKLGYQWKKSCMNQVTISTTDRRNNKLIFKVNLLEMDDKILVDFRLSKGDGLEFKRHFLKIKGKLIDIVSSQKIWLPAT
Sequence of RAC-beta serine/threonine-protein kinase (P31751 whole entry, the tested form may be a part): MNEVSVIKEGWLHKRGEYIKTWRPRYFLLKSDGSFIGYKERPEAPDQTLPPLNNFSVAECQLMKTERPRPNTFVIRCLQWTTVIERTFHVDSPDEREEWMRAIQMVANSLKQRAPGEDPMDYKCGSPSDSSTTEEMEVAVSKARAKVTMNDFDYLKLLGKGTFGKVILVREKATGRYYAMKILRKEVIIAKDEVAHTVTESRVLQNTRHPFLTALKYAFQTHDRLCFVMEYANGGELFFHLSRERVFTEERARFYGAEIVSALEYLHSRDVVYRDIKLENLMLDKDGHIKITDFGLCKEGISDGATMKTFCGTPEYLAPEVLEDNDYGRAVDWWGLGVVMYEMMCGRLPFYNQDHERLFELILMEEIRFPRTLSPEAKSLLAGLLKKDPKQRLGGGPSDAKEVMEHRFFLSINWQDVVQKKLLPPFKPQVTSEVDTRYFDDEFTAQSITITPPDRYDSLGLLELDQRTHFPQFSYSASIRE
Sequence of Tyrosine-protein kinase ZAP-70 (P43403 whole entry, the tested form may be a part): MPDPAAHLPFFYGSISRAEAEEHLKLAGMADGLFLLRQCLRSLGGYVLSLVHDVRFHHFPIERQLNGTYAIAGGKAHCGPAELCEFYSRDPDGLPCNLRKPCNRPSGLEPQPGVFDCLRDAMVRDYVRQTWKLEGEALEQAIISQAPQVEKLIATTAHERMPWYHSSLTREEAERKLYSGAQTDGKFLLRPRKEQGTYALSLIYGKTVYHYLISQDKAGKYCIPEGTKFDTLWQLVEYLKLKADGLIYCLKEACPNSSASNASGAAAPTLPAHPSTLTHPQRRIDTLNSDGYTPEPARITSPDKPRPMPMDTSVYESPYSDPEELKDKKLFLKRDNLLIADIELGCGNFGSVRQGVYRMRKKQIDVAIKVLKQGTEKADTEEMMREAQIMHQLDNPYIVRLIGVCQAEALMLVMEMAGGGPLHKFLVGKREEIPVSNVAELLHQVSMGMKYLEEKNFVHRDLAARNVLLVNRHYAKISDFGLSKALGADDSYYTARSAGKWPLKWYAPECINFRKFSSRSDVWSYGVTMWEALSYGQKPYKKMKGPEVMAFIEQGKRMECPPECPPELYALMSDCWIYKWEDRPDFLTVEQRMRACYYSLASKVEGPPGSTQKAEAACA

CC(C)CN(C(=O)c1cccnc1)c1c2ccccc2c(=O)n2c1[nH]c1ccccc12
Activity [1]: 91%
Kd [2]: ≥ 5 µM
Activity [3]: 82%
Activity (SW-620 [4]): Dose-dependent effect
GI50 (SW-620 [5]): 23.8 µM
Activity (SW-620 [6]): 4.1%
Activity [7]: 100%
Kd [8]: ≥ 5 µM
Activity [9]: 83%
Activity (SW-620 [10]): 76.7%
Kd [11]: ≥ 5 µM
Activity (HT-29 [12]): Non-Toxic
Activity (HT-29 [13]): 42.2%
Kd [14]: ≥ 5 µM
Activity [15]: 90%
Activity (SW-620 [16]): 14.72%
Kd [17]: ≥ 5 µM
Activity [18]: 92%
Activity [19]: 100%
Kd [20]: ≥ 5 µM
Activity (HT-29 [21]): 8%
Activity (SW-620 [22]): Dose-dependent effect
Activity (SW-620 [23]): 43.71%
Kd [24]: ≥ 5 µM
Activity [25]: 92%
Activity [26]: 69%
Kd [27]: ≥ 5 µM
Kd [28]: ≥ 5 µM
